TLR4-MyD88 BLA = inhibitors of TLR4-MyD88 association in cells, primary screen, cell-based, HeLa CL3-4, BLA complementation, FRET ratio. Toll-like receptor 4 (Homo sapiens) + Myeloid differentiation primary response protein …. 0.18% of 200,000 active. inhibition, % at 8.4 µM. HeLa CL3-4 TLR4/MyD88 BLA complementation; in the data active means inhibition above about 25%;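 further: 0% = vehicle and 100% = reference inhibitor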
TLR9-MyD88 inh = inhibitors of TLR9-MyD88 association in cells, primary screen, cell-based, CHO, BLA complementation, fluorescence; Toll-like receptor 9 (Homo sapiens) + Myeloid differentiation primary response protein …; 0.21% of 340,000 active; inhibition, % at 4.98 µM; CCF4 FRET ratio;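 active means inhibition above the mean over all tested compounds plus 3 SD, cut at about 21% in these data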;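 further: 0% = DMSO only wells and 100% = clavulanate BLA inhibitor control wells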
NOD2 RIPK2 PPI = NOD2-RIPK2 binding disruptors in cells, primary screen, fluorescence, CHO cells, BLA complementation. Receptor-interacting serine/threonine-protein kinase 2 (Homo sapiens), O43353. CCF4 ratio. inhibition, % at 4.98 µM. 0.38% of 360,000 active; in the data active means inhibition above about 21%;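 further: 0% = vehicle only and 100% = reference blocker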
Target sequence (O43353 whole entry, looked up): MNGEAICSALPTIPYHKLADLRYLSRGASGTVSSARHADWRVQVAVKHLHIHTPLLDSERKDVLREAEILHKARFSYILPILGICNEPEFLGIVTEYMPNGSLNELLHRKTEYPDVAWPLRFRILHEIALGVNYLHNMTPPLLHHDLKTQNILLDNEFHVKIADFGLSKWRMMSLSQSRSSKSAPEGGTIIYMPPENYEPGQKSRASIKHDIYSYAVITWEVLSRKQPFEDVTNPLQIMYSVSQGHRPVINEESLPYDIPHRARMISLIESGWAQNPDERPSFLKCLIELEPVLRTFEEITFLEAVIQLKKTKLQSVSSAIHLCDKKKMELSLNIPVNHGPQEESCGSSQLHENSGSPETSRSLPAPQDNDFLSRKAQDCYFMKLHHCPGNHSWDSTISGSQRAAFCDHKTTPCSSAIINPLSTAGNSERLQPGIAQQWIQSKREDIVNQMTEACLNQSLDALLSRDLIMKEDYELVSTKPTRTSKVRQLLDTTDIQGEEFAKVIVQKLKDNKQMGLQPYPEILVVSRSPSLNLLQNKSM
B2AR ag = beta2AR agonists driving receptor internalization, primary screen, cell-based, FAP fluorogen, flow cytometry. Am2.2-beta2AR cells. AID 504454, 2011. response, % (test concentration not listed). 0.43% of 340,000 active. Beta-2 adrenergic receptor (Homo sapiens), P07550;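 active means response above a set limit, near 3 SD of response in nonfluorescent compounds, cut at about 42% in these data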
Dynein cargo inh = inhibitors of GR-EGFP nuclear translocation, primary screen, dynein cargo transport inhibitor project, imaging, high-content, 3617.4 mouse cells; AID 1381, 2008; z-score, hits read low; 0.47% of 220,000 active; test concentration mostly 20 µM; stimulated with dexamethasone, 1 µM; stronger effect = lower value;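 active means plate z-score of nuclear minus cytoplasmic receptor signal below a set negative limit, without overly bright fluorescence or cell loss, cut at about -3.5 in these data, passing the limit was not always enough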;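 further: z-score of nuclear minus cytoplasmic ring GR-EGFP intensity difference per well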
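Also added – dexamethasone, 1.0 µM final · Buffer or medium – tet-free, stripped-serum medium · Schedule – induction 48 h, compound 1 h, agonist 30 min · Detection – formaldehyde fixation, Hoechst nuclear stain, 10x automated fluorescence imaging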
ABHD5-PLIN5 inh = ABHD5-PLIN5 interaction inhibitors, primary screen, cell lysate, split luciferase complementation, luminescence; Split G. princeps luciferase complementation, 4 h; Perilipin-5 (Homo sapiens) + 1-acylglycerol-3-phosphate O-acyltransferase ABHD5 (Homo …; 0.78% of 360,000 active; inhibition, % at 4 µM;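 active means inhibition above the mean inhibition across every tested compound plus 3 SD, cut at about 22% in these data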;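 further: 0% = DMSO only wells and the 100% control is not disclosed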
TLR9-MyD88 conf = TLR9-MyD88 association inhibitors, retest, confirmation, cell-based, CHO, BLA complementation, fluorescence, triplicate; CCF4 FRET ratio; shares compounds with TLR9-MyD88 inh; AID 540250, 2011; 51% of 680 active; inhibition, % at 4.98 µM;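 active means mean inhibition across three repeats above about 21% taken from the earlier screen, limit read from the data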;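 further: blue over green emission ratio reports constitutive TLR9 MyD88 association via BLA complementation; 0% = DMSO vehicle wells and 100% = clavulanate BLA inhibitor wells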
BLA counter-1 = beta-lactamase reporter inhibitors in CHO cells, artefact control for TLR9-MyD88 binding inhibitor project, cell-based, fluorescence; AID 540251, 2011; 7% of 680 active; CHO-BLA cells, CCF4 FRET ratio, BLA reporter; inhibition, % at 4.98 µM; shares compounds with TLR9-MyD88 inh;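 active means mean inhibition above a 50% cutoff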;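 further: counterscreen of TLR9-MyD88 hits on CMV-driven BLA in CHO-K1 cells; 0% = DMSO alone and 100% = clavulanate blocking BLA; higher means less blue over green ratio so more BLA blockade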
TLR9 CHO cytotox = CHO cell viability loss – luminescence, single concentration, cytotoxicity control for TLR9-MyD88 binding inhibitor project. TLR9-MyD88 CHO cells cytotoxicity. 39% of 680 active. shares compounds with TLR9-MyD88 inh. inhibition, % at 4.98 µM; in the data active means inhibition above about 11%
ABHD5 PLIN5 conf = ABHD5-PLIN5 interaction inhibitors, confirmation, biochemical, luminescence | shares compounds with ABHD5-PLIN5 inh | 67% of 2,200 active | inhibition, % at 4 µM; in the data active means inhibition above about 23%;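 further: 0% = DMSO vehicle wells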
HNF4 split-luc = HNF4 dimerization inhibitors, counter-screen for ABHD5-PLIN5 interaction inhibitor project, biochemical, split-luciferase complementation, luminescence | shares compounds with ABHD5-PLIN5 inh | inhibition, % at 4 µM | 77% of 2,200 active;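 active means mean inhibition across replicate wells exceeding the computed hit threshold, cut at about 13% in these data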;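 further: light from luciferase halves that rejoin when HNF4 fusion proteins dimerize; 0% = DMSO only wells and the 100% control is not given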
NOD2 RIPK2 conf = NOD2-RIPK2 binding disruptors, retest, confirmation, fluorescence, CHO cells, BLA complementation, triplicate | shares compounds with NOD2 RIPK2 PPI | CCF4 FRET | inhibition, % at 4.98 µM | 70% of 1,200 active | AID 624370, 2012;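 active means mean inhibition across replicates above a set limit taken from the earlier primary screen, cut at about 21% in these data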;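 further: 0% = DMSO-only wells and the high end = clavulanate BLA-blocked wells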
BLA counter-2 = NOD2-RIPK2 counterscreen BLA reporter activity; CHO BLA reporter, CCF4 FRET ratio; inhibition, % at 4.98 µM; 57% of 1,200 active; shares compounds with NOD2 RIPK2 PPI;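 active means mean inhibition above the low-control mean inhibition plus three low-control SD, cut at about 11% in these data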;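 further: 0% = DMSO only wells and 100% = clavulanate high control wells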
* hit, by the source's call; · = no result shown. Compounds with a hit are over-represented: about 1.6% of the library has one in this group of screens.

SMILES	TLR4-MyD88 BLA	TLR9-MyD88 inh	NOD2 RIPK2 PPI	B2AR ag	Dynein cargo inh	ABHD5-PLIN5 inh	TLR9-MyD88 conf	BLA counter-1	TLR9 CHO cytotox	others
N#C/C(=C\c1ccc(N2CCOCC2)o1)C(=O)NCC1CCCO1 (configuration not stated)	8	0	-10	2	-0.89	3	·	·	·
Cc1cccc(CSc2ccc(S(=O)(=O)N3CCCC3)cn2)c1	·	2	-5	2	·	-4	·	·	·
Nc1ccc2nc(-c3ccccc3)cnc2c1	·	39*	44*	-43	·	-14	30*	34	-2	NOD2 RIPK2 conf=57*;BLA counter-2=63*
COc1ccc(C)cc1Nc1n[n+](-c2ccccc2)c(-c2c(OC)ccc3ccccc23)s1	·	-2	4	20	·	17	·	·	·
CCOC(=O)c1c(NC(C)=O)sc2c1CCC(C=O)=C2Sc1ccccc1	20	22*	35*	-140	-1.1	65*	18	3	37*	ABHD5 PLIN5 conf=76*;HNF4 split-luc=17*;NOD2 RIPK2 conf=67*;BLA counter-2=20*
Cc1cccc(C)c1NC(=O)C(c1ccccc1)N1CCN(c2ccc(C(F)(F)F)cn2)CC1 (configuration not stated)	·	·	-7	·	·	0	·	·	·
C[n+]1c(-c2ccc(C=NNC(=O)c3ccc(C(=O)NN=Cc4ccc(-c5cn6ccccc6[n+]5C)cc4)cc3)cc2)cn2ccccc21	·	-8	·	-16	·	·	·	·	·
CC(C)(C)c1ccc(/C=C/C(=O)Nc2ccncc2)cc1	2	12	13	10	1.6	-8	·	·	·
COc1ccc(/C=C/c2cc(C(=O)O)c3ccccc3n2)cc1	·	24*	48*	3	-1.3	1	0	1	14*	NOD2 RIPK2 conf=14;BLA counter-2=13*
COc1cc(/C=C2\SC(=S)N(Nc3ncc(C(F)(F)F)cc3Cl)C2=O)ccc1O	11	26*	13	-344	-0.3	-13	1	2	4
Nc1ccc2nc(-c3ccccc3)c(-c3ccccc3)nc2c1	·	38*	44*	10	·	-19	33*	35	2	NOD2 RIPK2 conf=60*;BLA counter-2=68*
COc1ccc(CNC(=O)C(c2ccncc2)N(C(=O)Cc2cccs2)c2ccccc2)cc1 (configuration not stated)	13	1	-14	-17	-0.2	2	·	·	·
COc1cc(N2C(=O)C=CC2=O)ccc1N1C(=O)C=CC1=O	·	39*	26*	8	·	52*	64*	44	101*	ABHD5 PLIN5 conf=75*;HNF4 split-luc=111*
COc1ccc(O)c(/C=N/NC(=S)Nc2cccc(S(=O)(=O)N(C)C)c2)c1	2	26*	25*	0	1.7	2	12	8	32*	NOD2 RIPK2 conf=17;BLA counter-2=21*
O=C(NCc1ccncc1)c1csc([C@@H]2C[C@H](O)[C@@H](CO)O2)n1	·	·	8	·	·	0	·	·	·
Nc1c(Cl)cc(-c2[nH]c3cc(C(=O)NCCO)ccc3c(=O)c2O)cc1Cl	·	21*	28*	-3	·	-7	11	18	5	NOD2 RIPK2 conf=35*;BLA counter-2=38*
CS(=O)(=O)c1ccc(C(=O)OCC(=O)Nc2cccnc2Cl)cc1[N+](=O)[O-]	·	10	14	9	·	11	·	·	·
O=C(Nc1cccc(F)c1)C1CCCN(S(=O)(=O)c2ccccc2)C1 (configuration not stated)	·	13	11	-4	·	-6	·	·	·
O=[N+]([O-])c1ccc(N2CCOCC2)cc1O	·	-2	-2	4	-0.16	-1	·	·	·
N#Cc1cc(O)c(-n2nnc3ccccc32)cc1C#N	6	0	2	11	1.1	-9	·	·	·
CCNc1nnc(SCC(=O)NC2CCCCCC2)s1	·	6	-3	3	·	2	·	·	·
Cc1cc(C)cc(Nc2cc(=O)n(C3CCCCC3)c(=O)[nH]2)c1	-11	2	-9	15	-0.26	-3	·	·	·
CC(=O)C1=NOC2C(=O)N(c3ccc(Cl)cc3)C(=O)C12 (configuration not stated)	·	-5	-1	1	·	4	·	·	·
CCCn1c(O)c(N=NC(=O)c2ccco2)c2ccccc21	-20	-2	-4	-25	-0.49	-4	·	·	·
O=C(C1CCCCC1)N1C[C@H](n2cc(C3CC3)nn2)[C@@H](O)C[C@@H]1c1ccc(Cl)cc1	·	-8	-11	·	·	-3	·	·	·
SMILES	TLR4-MyD88 BLA	TLR9-MyD88 inh	NOD2 RIPK2 PPI	B2AR ag	Dynein cargo inh	ABHD5-PLIN5 inh	TLR9-MyD88 conf	BLA counter-1	TLR9 CHO cytotox	others
CS(=O)(=O)c1sc2nc(-c3cccs3)cc(-c3ccccc3)c2c1N	15	25*	3	43*	-0.4	-6	19	17	4
Cc1c(O)ccc2c(CN3CCN(CCO)CC3)cc(=O)oc12	-3	27*	12	-1	0.58	-1	10	8	2
O=C1C=CC(=O)N1c1ccc2c(c1)C(NC(=O)C(F)(F)F)c1ccccc1-2 (configuration not stated)	·	30*	5	22	·	34*	36*	11	98*	ABHD5 PLIN5 conf=56*;HNF4 split-luc=99*
O=C(COC(=O)C1CC1)Nc1c(Cl)cccc1C(F)(F)F	·	-7	-2	0	·	6	·	·	·
O=C(NCc1ccco1)c1cccc2c1C(=O)c1ccc(/C=C/c3ccccc3)cc1S2(=O)=O	·	30*	5	3	·	18	47*	52*	12*
O=C1CC(C(=O)Nc2ccccc2)C2(CCCC2)O1 (configuration not stated)	-7	4	-6	-3	0.56	-4	·	·	·
